ChEMBL document CHEMBL1255437, “Involvement of the beta subunit of RNA polymerase in resistance to streptolydigin and streptovaricin in the producer organisms Streptomyces lydicus and Streptomyces spectabilis” (2010)
≈ marks a conversion by molar mass, not a printed value.

Experiments:
Streptomyces albus [1] = experiment: Antimicrobial activity against transconjugant Streptomyces albus carrying pEM4T-Sbeta104 with RNA polymerase beta subunit A639S mutant after 5 to 7 days; assay type: functional
Method in brief: (§1)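 MIC by agar dilution. Spore suspensions were replica plated with a plate replicator onto Bennet's agar containing a range of streptolydigin or streptovaricin concentrations, then incubated 5 to 7 days at 30°C. Recombinant S. albus strains carried pEM4T-derived plasmids introduced by conjugation from E. coli ET12567(pUB307); producer strains and host S. albus J1074 were tested the same way.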

Streptomyces albus [2] = experiment: Antimicrobial activity against transconjugant Streptomyces albus carrying pEM4T-Sbeta100 with RNA polymerase beta subunit I467L mutant after 5 to 7 days; assay type: functional; method in brief: as §1
Streptomyces spectabilis = experiment: Antimicrobial activity against Streptomyces spectabilis NRRL 2494 after 5 to 7 days
Streptomyces albus [3] = experiment: Antimicrobial activity against transconjugant Streptomyces albus carrying pEM4T-Sbeta204 with RNA polymerase beta subunit L463I mutant after 5 to 7 days; assay type: functional; method in brief: as §1
Streptomyces albus [4] = experiment: Antimicrobial activity against transconjugant Streptomyces albus carrying pEM4T-Sbeta102 with RNA polymerase beta subunit S475A mutant after 5 to 7 days; assay type: functional; method in brief: as §1
Streptomyces albus [5] = experiment: Antimicrobial activity against transconjugant Streptomyces albus carrying pEM4T-Sbeta205 with RNA polymerase beta subunit S470N mutant after 5 to 7 days; assay type: functional; method in brief: as §1
Streptomyces albus [6] = experiment: Antimicrobial activity against transconjugant Streptomyces albus carrying pEM4T-Sbeta105 with RNA polymerase beta subunit N474S/S475A mutant after 5 to 7 days; assay type: functional; method in brief: as §1
Streptomyces albus [7] = experiment: Antimicrobial activity against transconjugant Streptomyces albus carrying pEM4T-CASbeta after 5 to 7 days; assay type: functional; method in brief: as §1
Streptomyces albus [8] = experiment: Antimicrobial activity against transconjugant Streptomyces albus carrying pEM4T-Sbeta103 with RNA polymerase beta subunit T638K mutant after 5 to 7 days; assay type: functional; method in brief: as §1
Streptomyces albus [9] = experiment: Antimicrobial activity against transconjugant Streptomyces albus carrying pEM4T-Sbeta' after 5 to 7 days; assay type: functional; method in brief: as §1
Streptomyces albus [10] = experiment: Antimicrobial activity against transconjugant Streptomyces albus carrying pEM4T-Abeta207 with RNA polymerase beta subunit S470N/A471S mutant after 5 to 7 days; assay type: functional; method in brief: as §1
Streptomyces albus [11] = experiment: Antimicrobial activity against transconjugant Streptomyces albus carrying pEM4T-Sbeta206 with RNA polymerase beta subunit A471S mutant after 5 to 7 days; assay type: functional; method in brief: as §1
Streptomyces albus [12] = experiment: Antimicrobial activity against transconjugant Streptomyces albus carrying pEM4T-Sbeta after 5 to 7 days; assay type: functional; method in brief: as §1
Streptomyces albus [13] = experiment: Antimicrobial activity against transconjugant Streptomyces albus carrying pEM4T-Sbeta101 with RNA polymerase beta subunit N474S mutant after 5 to 7 days; assay type: functional; method in brief: as §1
Streptomyces lydicus = experiment: Antimicrobial activity against Streptomyces lydicus NRRL 2433 after 5 to 7 days; assay type: functional
Method in brief: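 Spore suspensions replica-plated with a plate replicator onto Bennet's agar plates containing a range of streptolydigin and streptovaricin concentrations. Plates incubated 5 to 7 days at 30°C. MIC scored as growth inhibition on the solid medium. Strain NRRL2433 is the streptolydigin producer.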

Streptomyces albus [14] = experiment: Antimicrobial activity against transconjugant Streptomyces albus carrying pEM4T-Abeta after 5 to 7 days; assay type: functional; method in brief: as §1
Streptomyces albus [15] = experiment: Antimicrobial activity against transconjugant Streptomyces albus J1074 after 5 to 7 days; assay type: functional; method in brief: as §1
Streptomyces albus [16] = experiment: Antimicrobial activity against transconjugant Streptomyces albus carrying pEM4T-Lbeta101 with RNA polymerase beta subunit L485F mutant after 5 to 7 days; assay type: functional; method in brief: as §1
Streptomyces albus [17] = experiment: Antimicrobial activity against transconjugant Streptomyces albus carrying pEM4T-Lbeta104 with RNA polymerase beta subunit F593Y mutant after 5 to 7 days; assay type: functional; method in brief: as §1
Streptomyces albus [18] = experiment: Antimicrobial activity against transconjugant Streptomyces albus carrying pEM4T-Abeta203 with RNA polymerase beta subunit F484L/E485D mutant after 5 to 7 days; assay type: functional; method in brief: as §1
Streptomyces albus [19] = experiment: Antimicrobial activity against transconjugant Streptomyces albus carrying pEM4T-Abeta202 with RNA polymerase beta subunit E485D mutant after 5 to 7 days; assay type: functional; method in brief: as §1
Streptomyces albus [20] = experiment: Antimicrobial activity against transconjugant Streptomyces albus carrying pEM4T after 5 to 7 days; assay type: functional; method in brief: as §1
Streptomyces albus [21] = experiment: Antimicrobial activity against transconjugant Streptomyces albus carrying pEM4T-Lbeta after 5 to 7 days; assay type: functional; method in brief: as §1
Streptomyces albus [22] = experiment: Antimicrobial activity against transconjugant Streptomyces albus carrying pEM4T-Lbeta100 with RNA polymerase beta subunit T458N mutant after 5 to 7 days; assay type: functional; method in brief: as §1
Streptomyces albus [23] = experiment: Antimicrobial activity against transconjugant Streptomyces albus carrying pEM4T-CALbeta after 5 to 7 days; assay type: functional; method in brief: as §1
Streptomyces albus [24] = experiment: Antimicrobial activity against transconjugant Streptomyces albus carrying pEM4T-Lbeta108 with RNA polymerase beta subunit F593Y/M594L mutant after 5 to 7 days; assay type: functional; method in brief: as §1
Streptomyces albus [25] = experiment: Antimicrobial activity against transconjugant Streptomyces albus carrying pEM4T-Lbeta102 with RNA polymerase beta subunit D486E mutant after 5 to 7 days; assay type: functional; method in brief: as §1
Streptomyces albus [26] = experiment: Antimicrobial activity against transconjugant Streptomyces albus carrying pEM4T-Lbeta103 with RNA polymerase beta subunit L555V mutant after 5 to 7 days; assay type: functional; method in brief: as §1
Streptomyces albus [27] = experiment: Antimicrobial activity against transconjugant Streptomyces albus carrying pEM4T-Lbeta107 with RNA polymerase beta subunit L485F/D486E mutant after 5 to 7 days; assay type: functional; method in brief: as §1
Streptomyces albus [28] = experiment: Antimicrobial activity against transconjugant Streptomyces albus carrying pEM4T-Lbeta105 with RNA polymerase beta subunit S624A mutant after 5 to 7 days; assay type: functional; method in brief: as §1
Streptomyces albus [29] = experiment: Antimicrobial activity against transconjugant Streptomyces albus carrying pEM4T-Lbeta' after 5 to 7 days; assay type: functional; method in brief: as §1
Streptomyces albus [30] = experiment: Antimicrobial activity against transconjugant Streptomyces albus carrying pEM4T-Abeta201 with RNA polymerase beta subunit F484L mutant after 5 to 7 days; assay type: functional; method in brief: as §1
Streptomyces albus [31] = experiment: Antimicrobial activity against transconjugant Streptomyces albus carrying pEM4T-Lbeta106 with RNA polymerase beta subunit A636S mutant after 5 to 7 days; assay type: functional; method in brief: as §1

## CO[C@H]1/C=C/O[C@@]2(C)Oc3c(C)c(O)c4c(O)c(c(/C=N/N5CCN(C)CC5)c(O)c4c3C2=O)NC(=O)/C(C)=C\C=C\[C@H](C)[C@H](O)[C@@H](C)[C@@H](O)[C@@H](C)[C@H](OC(C)=O)[C@@H]1C [RIFAMPIN]
Streptomyces albus [1]
  MIC: 40 µg/mL (≈ 48.6 µM)
Streptomyces albus [2]
  MIC: 40 µg/mL (≈ 48.6 µM)
Streptomyces spectabilis
  MIC: > 40 µg/mL
Streptomyces albus [3]
  MIC: 5 µg/mL (≈ 6.08 µM)
Streptomyces albus [4]
  MIC: 40 µg/mL (≈ 48.6 µM)
Streptomyces albus [5]
  MIC: 5 µg/mL (≈ 6.08 µM)
Streptomyces albus [6]
  MIC: 5 µg/mL (≈ 6.08 µM)
Streptomyces albus [7]
  MIC: 40 µg/mL (≈ 48.6 µM)
Streptomyces albus [8]
  MIC: 20 µg/mL (≈ 24.3 µM)
Streptomyces albus [9]
  MIC: 5 µg/mL (≈ 6.08 µM)
Streptomyces albus [10]
  MIC: 40 µg/mL (≈ 48.6 µM)
Streptomyces albus [11]
  MIC: 5 µg/mL (≈ 6.08 µM)
Streptomyces albus [12]
  MIC: 40 µg/mL (≈ 48.6 µM)
Streptomyces albus [13]
  MIC: 5 µg/mL (≈ 6.08 µM)

## CNC(=O)[C@@H](C)[C@H]1C(=O)/C(=C(O)/C=C/C(C)=C/[C@@H](C)[C@H]2O[C@@]3(C)O[C@H](C=C[C@@]34CO4)[C@@H]2C)C(=O)N1[C@@H]1CC[C@H](O)[C@H](C)O1 [STREPTOLYDIGIN]
Streptomyces lydicus
  MIC: > 200 µg/mL
Streptomyces albus [14]
  MIC: 1 µg/mL (≈ 1.66 µM)
Streptomyces albus [15]
  MIC: 1 µg/mL (≈ 1.66 µM)
Streptomyces albus [16]
  MIC: 1 µg/mL (≈ 1.66 µM)
Streptomyces albus [17]
  MIC: 10 µg/mL (≈ 16.6 µM)
Streptomyces albus [18]
  MIC: 9 µg/mL (≈ 15 µM)
Streptomyces albus [19]
  MIC: 1 µg/mL (≈ 1.66 µM)
Streptomyces albus [20]
  MIC: 1 µg/mL (≈ 1.66 µM)
Streptomyces albus [21]
  MIC: 20 µg/mL (≈ 33.3 µM)
Streptomyces albus [22]
  MIC: 20 µg/mL (≈ 33.3 µM)
Streptomyces albus [23]
  MIC: 20 µg/mL (≈ 33.3 µM)
Streptomyces albus [24]
  MIC: 1 µg/mL (≈ 1.66 µM)
Streptomyces albus [25]
  MIC: 10 µg/mL (≈ 16.6 µM)
Streptomyces albus [26]
  MIC: 1 µg/mL (≈ 1.66 µM)
Streptomyces albus [27]
  MIC: 1 µg/mL (≈ 1.66 µM)
Streptomyces albus [28]
  MIC: 20 µg/mL (≈ 33.3 µM)
Streptomyces albus [29]
  MIC: 1 µg/mL (≈ 1.66 µM)
Streptomyces albus [30]
  MIC: 6 µg/mL (≈ 9.99 µM)
Streptomyces albus [31]
  MIC: 10 µg/mL (≈ 16.6 µM)

## COC(=O)[C@@H]1[C@H](O)[C@H](C)[C@H](O)[C@H](C)/C=C\C=C(/C)C(=O)Nc2c(C)c(OC(C)=O)c3c(c2O)C(=O)C(C)=C2OCOC(=C23)/C(C)=C/[C@@](C)(O)[C@H](O)[C@@H](C)[C@H]1O [STREPTOVARICIN]
Streptomyces albus [1]
  MIC: 200 µg/mL (≈ 260 µM)
Streptomyces albus [2]
  MIC: 200 µg/mL (≈ 260 µM)
Streptomyces spectabilis
  MIC: > 200 µg/mL
Streptomyces albus [3]
  MIC: 70 µg/mL (≈ 90.9 µM)
Streptomyces albus [4]
  MIC: 200 µg/mL (≈ 260 µM)
Streptomyces albus [5]
  MIC: 80 µg/mL (≈ 104 µM)
Streptomyces albus [6]
  MIC: 70 µg/mL (≈ 90.9 µM)
Streptomyces albus [7]
  MIC: 200 µg/mL (≈ 260 µM)
Streptomyces albus [8]
  MIC: 200 µg/mL (≈ 260 µM)
Streptomyces albus [9]
  MIC: 70 µg/mL (≈ 90.9 µM)
Streptomyces albus [10]
  MIC: 200 µg/mL (≈ 260 µM)
Streptomyces albus [11]
  MIC: 80 µg/mL (≈ 104 µM)
Streptomyces albus [12]
  MIC: 200 µg/mL (≈ 260 µM)
Streptomyces albus [13]
  MIC: 200 µg/mL (≈ 260 µM)
